Source: the array DNA melting data of Ke et al. (doi:10.1101/2024.01.08.574731)

Tests used:
[1] = folding enthalpy; higher = less favourable; fluorescence melt of hairpins on a sequencing array, two-state fit; settings: sodium 0.088 M
Summary of the method: (§1)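 Folding enthalpy and melting temperature were estimated with bootstrapped two-state fits and combined across four replicates by inverse-variance weighting, with fitted temperatures raised by 9.35 °C to match UV melts. The data were Cy3 fluorescence of library hairpins, with annealed Cy3 and quencher oligos, on a sequenced MiSeq flow cell in 50 mM Na-HEPES pH 8.0, 25 mM NaCl, imaged in 2.5 °C steps up to 60 °C and normalised to pre-quench Cy3 and control constructs.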

[2] = melting temperature; fluorescence melt of hairpins on a sequencing array, two-state fit, raised by 9.35 °C to match UV melts; settings: sodium 0.088 M
Summary of the method: as §1

Row | Sequence | folding enthalpy [1] | Tm [2]
1 | GTCATCGAAAGATTCGAC ((((((....)))..))) | -12.3 kcal/mol | 25.8 °C
2 | GGCTGCGAAAGCACGCC ((((((....))).))) | -29.6 kcal/mol | 65.2 °C
3 | GGGATCGGAAACGGTCCC ((((.((....)).)))) | -47.5 kcal/mol | 57.8 °C
4 | GTGGGAGGAAACTCCTGC (..((((....))))..) | -17.4 kcal/mol | 37.8 °C
5 | GGCCCGGGAAACCGGACC ((.((((....)))).)) | -29.3 kcal/mol | 57.5 °C
6 | GATAGCGAAAGCTAAATC ((((((....)))..))) | -8.92 kcal/mol | 27.7 °C
7 | GATCCGGGGCGGATC ((((((...)))))) | -37.2 kcal/mol | 56 °C
8 | GCGACTGGAAACAACCGC (((..((....))..))) | -18.1 kcal/mol | 29.2 °C
9 | GAGAGTGGAAACACCCTC (((.(((....))).))) | -26.8 kcal/mol | 36 °C
10 | GCGCTCGAAAGAGGCGC ((((((....))).))) | -29.2 kcal/mol | 67.4 °C
11 | GCTTCCCGAAAGGGCAGC (((.(((....))).))) | -32.5 kcal/mol | 53.3 °C
12 | GAAAGCGAAAGCTAATTC ((((((....)))..))) | -8.31 kcal/mol | 28.8 °C
13 | CGCGGACGACTCCGCG ((((((....)))))) | -40.8 kcal/mol | 63.5 °C
14 | GCCTGCGAAAGCAATGGC ((((((....)))..))) | -23.8 kcal/mol | 56 °C
15 | GATCTGGCTCCAGATC ((((((....)))))) | -39.4 kcal/mol | 53.1 °C
16 | GGGTACGAAAGTAACCC ((((((....))).))) | -26.9 kcal/mol | 54.3 °C
17 | GTGATGGGAAACTGTCAC ((((..(....)..)))) | -32.5 kcal/mol | 39.1 °C
18 | GGACTCGGAAACGAATCC (((.(((....))).))) | -26.7 kcal/mol | 40.9 °C
19 | GGTCCGGCGAAAGCCACC (((..(((....)))))) | -8.92 kcal/mol | 27.1 °C
20 | GATCCAGTGTTGGATC ((((((....)))))) | -36.9 kcal/mol | 50.8 °C
21 | GTCTATGGAAACACAGAC ((((.((....)).)))) | -21 kcal/mol | 31.6 °C
22 | GACGACGCGAAAGCGGTC (((..(((....)))))) | -11.5 kcal/mol | 47 °C
23 | GGGAGCACGAAAGTGCCC (((..(((....)))))) | -10.6 kcal/mol | 59.1 °C

Row | Sequence | folding enthalpy [1] | Tm [2]
24 | GCGGGGTCCGC ((((...)))) | -28.7 kcal/mol | 55.5 °C
25 | GATCCTCTGAAGGATC ((((((....)))))) | -36.8 kcal/mol | 51.6 °C
26 | GTCTTTCGAAAGAACGAC (((.(((....))).))) | -40.9 kcal/mol | 41 °C
27 | GTTGCTGAAAAGCAAC ((((((....)))))) | -32.8 kcal/mol | 66 °C
28 | GAGGGCGAAAGCCTTCTC ((((((....)))..))) | -16.6 kcal/mol | 52 °C
29 | GCATGGCGAAAGCCTCGC ((..(((....)))..)) | -13.4 kcal/mol | 43.7 °C
30 | GGTCGACGAAAGTCCACC (((.(((....))).))) | -25.6 kcal/mol | 43.9 °C
31 | GCGTGACGAAAGTCTCGC (((.(((....))).))) | -39.4 kcal/mol | 67.7 °C
32 | GCGTTGACGAAAGTCCGC (((..(((....)))))) | -24.1 kcal/mol | 51.4 °C
33 | GTATTCGAAAGAAATAC ((((((....))).))) | -14.9 kcal/mol | 34 °C
34 | GAAGACGAAAGTCGATTC ((((((....)))..))) | -24.1 kcal/mol | 47.4 °C
35 | GCACAGCGAAAGCGGGGC ((.(.((....)).).)) | -34.6 kcal/mol | 65.9 °C
36 | GATCCCGGAAACGAGATC ((((.((....)).)))) | -29.6 kcal/mol | 41.7 °C
37 | GCTTAGCGAAAGCGAGGC ((.(.((....)).).)) | -15.4 kcal/mol | 51.8 °C
38 | GCGAATTCGAAAGAACGC (((..(((....)))))) | -20.4 kcal/mol | 40.5 °C
39 | GCCTGGCGAAAGCATGGC (((..((....))..))) | -23.7 kcal/mol | 60.4 °C
40 | GCGATGCGAAAGCGTGGC ((.(.((....)).).)) | -21.6 kcal/mol | 54.7 °C
41 | GCATCGCGAAAGCCCTGC (((..((....))..))) | -7.86 kcal/mol | 33 °C
42 | GCAGATACGAAAGTATGC (((..(((....)))))) | -22.3 kcal/mol | 36.5 °C
43 | GATCAGGGAAACCTGACC (.(((((....))))).) | -17.2 kcal/mol | 36.3 °C
44 | GCGAGCACTCGC ((((....)))) | -26.4 kcal/mol | 56.8 °C
45 | GCGAGCGGAAACGCTTGC ((.((((....)))).)) | -34.4 kcal/mol | 61.9 °C
46 | GACGAAGGAAACTTCGTC (((((((....))))))) | -43.9 kcal/mol | 63.5 °C

Row | Sequence | folding enthalpy [1] | Tm [2]
47 | GGGATTCGAAAGAAGCCC (((.(((....))).))) | -34.7 kcal/mol | 63.5 °C
48 | GGGGCAGCGAAAGCTCCC (((..(((....)))))) | -16.7 kcal/mol | 56 °C
49 | GCGTACGAAAGTATGCGC ((((((....)))..))) | -37.5 kcal/mol | 58.4 °C
50 | GCTCAGGGAAACCTGAAC (.(((((....))))).) | -17.4 kcal/mol | 37.7 °C
51 | GCCGCGCGAAAGCCCTGC ((.(.((....)).).)) | -12.1 kcal/mol | 28.6 °C
52 | GCGAATGGAAACATTTGC ((.((((....)))).)) | -33.6 kcal/mol | 49.5 °C
53 | GCCTGCGAAAGCAAAGGC ((((((....)))..))) | -26.9 kcal/mol | 59.3 °C
54 | GCGCTAACGAAAGTTCGC (((..(((....)))))) | -21.8 kcal/mol | 45.4 °C
55 | GTCTGGGGAAACCTAGGC (.((.((....)).)).) | -19.8 kcal/mol | 34.8 °C
56 | GATTGAGGAAACCCAATC (((((.(....).))))) | -29.2 kcal/mol | 35.1 °C
57 | GTGTGTTCGAAAGAACAC (((..(((....)))))) | -15.7 kcal/mol | 64.2 °C
58 | ACCTCGAAAGAGGT (((((....))))) | -19.9 kcal/mol | 59.5 °C
59 | GCAGGTGGAAACACTTGC (((.(((....))).))) | -35.2 kcal/mol | 51.5 °C
60 | GCACGACGAAAGTCTTGC (((.(((....))).))) | -35.8 kcal/mol | 53.7 °C
61 | GTTATGGGAAACCATAGC (.(((((....))))).) | -24.1 kcal/mol | 36.9 °C
62 | GCGCTCGAAAGAGGTCGC ((((((....)))..))) | -25.2 kcal/mol | 47.9 °C
63 | GCCATCGAAAGATCGGGC ((((((....)))..))) | -25.1 kcal/mol | 41.6 °C
64 | GCGCCAGCGAAAGCTCGC (((..(((....)))))) | -8.39 kcal/mol | 45 °C
65 | GCTCGCGAAAGCGAAGC ((((((....))).))) | -17.6 kcal/mol | 65.3 °C
66 | GCACGCGAAAGCGATTGC ((((((....)))..))) | -14.2 kcal/mol | 45.9 °C
67 | GGGCTGCGAAAGCACCC (((.(((....)))))) | -21.4 kcal/mol | 57.2 °C
68 | GCGCGGCGAAAGCGTCGC (((..((....))..))) | -19.8 kcal/mol | 63.2 °C
69 | GATCTCCGAAAGGATATC (((.(((....))).))) | -31.9 kcal/mol | 39.3 °C
